Measurements: article PMC6503841 (Nature chemical biology, 2018)
Values belong to the molecule of their own block, whether it stands above or below them. Where a SMILES comes first, the peptide text is derived from it. Where no end group is shown, it is not given here. The star is where a group is joined. Oxazole(5-CO) = O=C(c1cnco1)*; Crotonyl(E) = C/C=C/C(=O)*; 2Furoyl = O=C(c1ccco1)*; Cbz = O=C(OCc1ccccc1)*

Experiments:
AF9 YEATS [1] = target: T1, AF9 YEATS (Homo sapiens, UniProt P42568); assay: isothermal titration calorimetry; type: binding; details: ITC Kd versus the crotonyl group (H3K9cr)
T1 sequence (P42568 1-138): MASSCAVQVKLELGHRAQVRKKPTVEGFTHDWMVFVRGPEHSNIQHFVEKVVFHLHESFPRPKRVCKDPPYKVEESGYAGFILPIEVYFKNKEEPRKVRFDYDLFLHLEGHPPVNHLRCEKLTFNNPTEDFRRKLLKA

ENL YEATS = target: T2, ENL YEATS (Homo sapiens, UniProt Q03111); assay: competitive photo-cross-linking assay, ENL YEATS; type: binding; details: comparing with AF9 YEATS
T2 sequence (Q03111 1-138): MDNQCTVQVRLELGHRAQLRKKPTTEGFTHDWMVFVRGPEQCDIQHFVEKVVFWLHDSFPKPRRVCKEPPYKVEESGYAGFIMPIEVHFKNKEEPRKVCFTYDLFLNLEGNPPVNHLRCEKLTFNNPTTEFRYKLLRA

[2] = test system: YEATS domains of YEATS2 and GAS41; assay: competitive photo-cross-linking assay, YEATS2 and GAS41 YEATS domains; type: binding, human; details: AF9 and ENL versus YEATS2 and GAS41; result in words
AF9 YEATS [3] = target: T1, AF9 YEATS; assay: competitive photo-cross-linking assay; type: binding; details: compared with ENL YEATS
endogenous ENL = target: T3, endogenous ENL (Homo sapiens, UniProt Q03111); assay: competitive photo-cross-linking pull-down in nuclear extracts, ENL; type: binding
T3 sequence (Q03111 1-559): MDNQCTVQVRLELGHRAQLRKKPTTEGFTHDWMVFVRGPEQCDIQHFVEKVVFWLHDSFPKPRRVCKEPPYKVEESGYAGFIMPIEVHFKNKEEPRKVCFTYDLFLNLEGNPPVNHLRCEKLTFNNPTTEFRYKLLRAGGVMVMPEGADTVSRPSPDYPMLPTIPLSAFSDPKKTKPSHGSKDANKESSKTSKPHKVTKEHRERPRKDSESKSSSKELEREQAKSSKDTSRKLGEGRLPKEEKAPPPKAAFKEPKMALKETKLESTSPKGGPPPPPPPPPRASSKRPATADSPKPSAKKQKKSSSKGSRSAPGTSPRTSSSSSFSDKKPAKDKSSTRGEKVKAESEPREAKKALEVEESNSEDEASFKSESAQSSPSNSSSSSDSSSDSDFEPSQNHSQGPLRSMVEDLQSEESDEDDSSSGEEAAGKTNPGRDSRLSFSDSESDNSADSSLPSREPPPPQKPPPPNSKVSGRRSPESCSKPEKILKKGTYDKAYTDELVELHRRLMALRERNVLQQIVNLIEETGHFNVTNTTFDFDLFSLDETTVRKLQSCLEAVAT

endogenous AF9 [4] = target: T4, endogenous AF9 (Homo sapiens, UniProt P42568); assay: competitive photo-cross-linking pull-down in nuclear extracts, AF9; type: binding
T4 sequence (P42568 1-568): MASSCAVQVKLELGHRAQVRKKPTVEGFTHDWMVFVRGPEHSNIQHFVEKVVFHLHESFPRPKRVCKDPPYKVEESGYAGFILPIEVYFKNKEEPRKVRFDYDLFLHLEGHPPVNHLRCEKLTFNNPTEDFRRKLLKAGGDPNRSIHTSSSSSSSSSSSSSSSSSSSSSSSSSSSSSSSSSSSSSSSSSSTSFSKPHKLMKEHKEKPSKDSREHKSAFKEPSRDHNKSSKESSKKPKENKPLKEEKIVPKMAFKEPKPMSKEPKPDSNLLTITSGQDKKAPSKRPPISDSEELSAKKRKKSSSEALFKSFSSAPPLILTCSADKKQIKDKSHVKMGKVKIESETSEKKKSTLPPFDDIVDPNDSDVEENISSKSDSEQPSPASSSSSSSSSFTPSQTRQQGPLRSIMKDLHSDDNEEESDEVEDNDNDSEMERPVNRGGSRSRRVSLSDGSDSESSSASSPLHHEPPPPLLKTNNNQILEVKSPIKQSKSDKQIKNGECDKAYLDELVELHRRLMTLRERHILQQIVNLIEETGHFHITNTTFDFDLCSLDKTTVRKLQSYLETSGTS

ENL = target: T5, ENL (Homo sapiens, UniProt Q03111); assay: cellular thermal shift assay; type: cell-based; details: MOLM-13, MV4;11, HEL cells, 50 μM, 12 h; 55 °C, 57 °C, and 59 °C
T5 sequence (Q03111 1-559): T3 sequence (Q03111 1-559)
Summary of the method: (§1)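 CETSA: MOLM-13 (Flag-ENL), MV4;11 or HEL cells were incubated with 50 μM test compound for 12 h, washed with PBS and resuspended in PBS with protease inhibitors (~3 million cells/100 μl). Aliquots were heated at indicated temperatures for 3 min, then held at room temperature for 3 min. Cells were lysed by two liquid-nitrogen freeze-thaw cycles and spun at 20,000×g for 20 min at 4 °C. Soluble supernatant was immunoblotted.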

endogenous AF9 [5] = target: T4, endogenous AF9; assay: cellular thermal shift assay; type: cell-based; details: MOLM-13, MV4;11, HEL cells, 50 μM, 12 h
Summary of the method: as §1

[6] = test system: ENL at HOXA10, MYB, MYC and MEIS1 in MOLM-13 cells; assay: ChIP-qPCR of ENL at target genes; type: cell-based, human; details: MOLM-13 (Flag-ENL) cells, 50 μM, 24 hours
Summary of the method: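 MOLM-13 (Flag-ENL) cells (about 20 million) were treated with or without 50 μM test compound for 24 h, cross-linked with formaldehyde for 10 min at room temperature and quenched with glycine. Chromatin was sonicated to 600–800 bp. 50 μg chromatin (5 μg input) was immunoprecipitated overnight at 4 °C with anti-FLAG M2 magnetic beads, washed, eluted and reverse cross-linked. DNA was measured by qPCR as percentage of input, n = 4 (HOXA10) or 3 (others).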

MOLM-13 cells = assay: RT-qPCR of mRNA levels in MOLM-13 cells; type: cell-based, human
[7] = target: ENL YEATS domain, ENL (1–138) (human) (UniProt Q03111); assay: cross-linking
[8] = target: T6, AF9 YEATS domain, AF9 (1–138) (human, UniProt P42568 1-138); assay: ITC
T6 sequence (looked up): T1 sequence (P42568 1-138)

[9] = target: T7, ENL YEATS domain, ENL (1–138) (human, UniProt Q03111 1-138); assay: cross-linking
T7 sequence (looked up): T2 sequence (Q03111 1-138)

[10] = target: T6, AF9 YEATS domain, AF9 (1–138); assay: cross-linking
[11] = nuclear extracts of HeLa S3 and MOLM-13 (Flag-ENL), result in words

Molecule: C[C@H](NC(=O)[C@@H](NC(=O)[C@H](CCC(N)=O)NC(=O)[C@@H](N)CCCCN)[C@@H](C)O)C(=O)N[C@@H](CCCNC(=N)N)C(=O)N[C@@H](CCCCNC(=O)c1ccco1)C(=O)N[C@@H](CO)C(=O)N[C@H](C(=O)NCC(=O)NCC(N)=O)[C@@H](C)O [XL-07] (H-KQTARK(2Furoyl)STGG-NH2; N-terminus and C-terminus assumed)
binding enhancement (AF9 YEATS [1]): 4.5 fold

Molecule: C[C@H](NC(=O)[C@@H](NC(=O)[C@H](CCC(N)=O)NC(=O)[C@@H](N)CCCCN)[C@@H](C)O)C(=O)N[C@@H](CCCNC(=N)N)C(=O)N[C@@H](CCCCNC(=O)c1cnco1)C(=O)N[C@@H](CO)C(=O)N[C@H](C(=O)NCC(=O)NCC(N)=O)[C@@H](C)O [XL-13] (H-KQTARK(Oxazole(5-CO))STGG-NH2; N-terminus and C-terminus assumed)
binding enhancement (AF9 YEATS [1]): 14.7 fold

Molecule: C[C@H](NC(=O)OCc1ccccc1)C(=O)N[C@@H](CCCNC(=N)N)C(=O)N[C@@H](CCCCNC(=O)c1cnco1)C(N)=O [XL-13m]
weaker inhibition against AF9 YEATS (AF9 YEATS [3]): 4.5 fold
photo-H3K9cr-induced enrichment of ENL (endogenous ENL; [11]): significantly inhibited
inhibition at 2 µM (endogenous ENL; read-out: inhibition of photo-H3K9cr-induced enrichment of endogenous ENL): ~50%
enrichment of AF9 (endogenous AF9 [4]; [11]): little effects
inhibition at 2 µM (endogenous AF9 [4]; read-out: inhibition of enrichment of AF9): ~3%
thermal stability of ENL (soluble protein) (ENL): higher abundance of soluble ENL proteins
thermal stability of endogenous AF9 (endogenous AF9 [5]): almost no differences
abundance of ENL at HOXA10, MYB, MYC and MEIS1 [6]: decreases in the abundance of ENL
transcription levels of HOXA10, MYB, MYC and MEIS1 (MOLM-13 cells; MOLM-13 (Flag-ENL) cells, 50 μM, 24 hours): significant loss in the transcription levels
transcription suppression of MYC and HOXA9 (MOLM-13 cells; co-treatment of XL-13m (50 μM) and EPZ-5676 (500 nM), 72 hours): enhanced effect on the transcription suppression

Molecule: Cbz-QTARK(Oxazole(5-CO)) [XL-13a (XL-07i with the 2-furancarbonyl group replaced by a 5-oxazolecarbonyl group)]
Kd [8]: 130 nM
fold lower potency than against AF9 YEATS [9]: 2.9 fold
IC50 [10]: 240 nM

Molecule: KQTARK(Crotonyl(E))STGG (peptide, UniProt P68431 5-14, looked up) [H3K9cr peptide (histone H3 residues 4–13, Lys 9 crotonylated)]
Kd [8]: 14700 nM
IC50 [10]: 6000 nM

More lines, main results first:

lower potency against ENL YEATS (ENL YEATS): 5 fold
Molecule: C[C@H](NC(=O)[C@@H](NC(=O)[C@H](CCC(N)=O)NC(=O)OCc1ccccc1)[C@@H](C)O)C(=O)N[C@@H](CCCNC(=N)N)C(=O)N[C@@H](CCCCNC(=O)c1ccco1)C(N)=O [XL-07i]
selectivity among YEATS domains [2]: more selective toward the YEATS domains of AF9 and ENL over YEATS2 and GAS41

weaker inhibition against AF9 YEATS (AF9 YEATS [3]): 6.1 fold
Molecule: C[C@H](NC(=O)OCc1ccccc1)C(=O)N[C@@H](C)C(=O)N[C@@H](CCCNC(=N)N)C(=O)N[C@@H](CCCCNC(=O)c1cnco1)C(N)=O [XL-13n] (Cbz-AARK(Oxazole(5-CO))-NH2)

IC50 [7]: 3300 nM
Molecule: XL-13l (dipeptide with only the RK signature motif, 5-oxazolecarbonyl at K27)

Kd [8]: 330 nM
fold lower potency than against AF9 YEATS [9]: 5 fold
IC50 [10]: 260 nM
Molecule: Cbz-QTARK(2Furoyl)

IC50 [10]: 4500 nM
Molecule: QTARK(2Furoyl) [XL-07h (pentapeptide with the QTARK sequence)]
